One data set addresses T1, Neutrophil elastase (Homo sapiens, UniProt P08246).
T1 sequence (P08246 whole entry): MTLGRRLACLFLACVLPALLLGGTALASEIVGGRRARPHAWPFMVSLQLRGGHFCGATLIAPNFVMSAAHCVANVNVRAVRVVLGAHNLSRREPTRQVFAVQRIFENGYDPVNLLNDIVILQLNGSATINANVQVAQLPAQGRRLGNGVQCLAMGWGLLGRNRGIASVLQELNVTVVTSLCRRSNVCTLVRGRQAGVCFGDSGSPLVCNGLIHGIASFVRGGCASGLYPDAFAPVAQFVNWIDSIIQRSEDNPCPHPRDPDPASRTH
The data set is described as follows: Inhibition of human neutrophil elastase using N-methylsuccinyl-Ala-Ala-Pro-Val-7-amino-4-methylcoumarin as substrate measured for every 30 sec for 10 mins by fluorescence based assay. To be noted: for pIC50: read-out: IC50.

The nature of data set [1]: Stability of compound in PBS at pH 7.4 assessed as half life by spectrophotometry. The class given is physicochemical. The note with it: buffer. An outline of the steps:
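Spontaneous hydrolysis measured at 20 °C in 0.05 M phosphate buffer, pH 7.4, with compound at 20 μM. Absorbance was read at each compound's characteristic maximum over time until it stopped falling (A∞). k' was taken from the slope of log(At − A∞) versus time, and t1/2 = 0.693/k'.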

34 compounds from ChEMBL document CHEMBL4673306, “Exploration of nitrogen heterocycle scaffolds for the development of potent human neutrophil elastase inhibitors” (Bioorg Med Chem, 2021) can be followed below.

pIC50: −log10 of the molar value.

For orientation: pIC50 means the negative decadic logarithm of the IC50, by convention in mol/L. For the compound `CCOC(=O)c1nn(C(=O)c2cccc(C)c2)c2ncccc12`, the pIC50 at Neutrophil elastase is 5.70. Still for that read-out and setting: the figure for `N#Cc1cn(C(=O)C2CC2)c2cnccc12` is 6.74. With `O=C(C1CC1)n1nc([N+](=O)[O-])c2cccnc21`, the pIC50 on Neutrophil elastase is 7.68. Moreover, the t1/2 in data set [1] came out at 1.56 h. As to `COc1cccc(NC(=O)c2cnc3cc(C)nn3c2C)c1`, the IC50 entry at Neutrophil elastase is “Not Active”. Still for that read-out and setting: the entry for `COc1cccc(CNC(=O)c2cnn3c(C)c(C(C)=O)cnc23)c1` is “Not Active”. With `Cc1cccc(C(=O)n2cc(C#N)c3cnccc32)c1`, in data set [1], the t1/2 came out at 2.722 h. Take `N#Cc1nn(C(=O)C2CC2)c2ncccc12`: the pIC50 on Neutrophil elastase was 7.47. The same measure, in the same setting: the figure for `Cc1cccc(C(=O)n2nc(C(F)(F)F)c3cccnc32)c1` is 6.38; for `Cc1cccc(C(=O)n2nc(C#N)c3cccnc32)c1` it is 6.48. Same read-out and setting: the figure for `Cc1cccc(C(=O)n2nc(C(=O)OC(C)C)c3cccnc32)c1` is 6.01. Take `N#Cc1nn(C(=O)C2CC2)c2ccncc12`: the pIC50 on Neutrophil elastase was 7.10. In data set [1], the t1/2 amounted to 1.32 h. On to `N#Cc1nn(Cc2ccccc2)c2ncccc12`, for which, at Neutrophil elastase, the IC50 result is recorded as “Not Active”. Consider `N#Cc1nn(C(=O)C2CCCC2)c2ncccc12`, for which the pIC50 on Neutrophil elastase was 6.85. Turning to `Cc1cccc(C(=O)n2nc(C#N)c3cnccc32)c1`, the pIC50 on Neutrophil elastase was 8.00. In addition, the t1/2 in data set [1] amounted to 0.203 h. `COc1cccc(CNC(=O)c2cnc3cc(C(C)(C)C)nn3c2C)c1`: on Neutrophil elastase, the IC50 result is “Not Active”. `CCOC(=O)c1nn(C(=O)C2CC2)c2ccncc12`: at Neutrophil elastase, the negative logarithm of the IC50 (pIC50) is 7.16. In data set [1], the t1/2 was determined as 7.28 h.

In the case of `CCOC(=O)c1nn(C(=O)c2cccc(C)c2)c2ccncc12`, at Neutrophil elastase, the pIC50 was 7.80. In addition, in data set [1], the t1/2 amounted to 2.45 h. For `O=C(C1CC1)n1nc(C(F)(F)F)c2cnccc21`, in that order: 7.06 and 6.435 h.

With `COc1cccc(CNC(=O)c2cnc3c(Cl)c(C(C)(C)C)nn3c2C)c1`, the IC50 result on Neutrophil elastase was “Not Active”. For the compound `COc1cccc(NC(=O)c2cnc3c(Cl)c(C(C)(C)C)nn3c2C)c1`, the IC50 entry against Neutrophil elastase is “Not Active”. Same read-out and setting: the entry for `COc1cccc(NC(=O)c2cnn3c(C)c(C(C)=O)cnc23)c1` is “Not Active”. As for `Nc1nn(C(=O)C2CC2)c2ncccc12`, the pIC50 at Neutrophil elastase was 5.00. For `N#Cc1cn(C(=O)C2CC2)c2cccnc12`, the pIC50 on Neutrophil elastase was 7.64. In data set [1], the t1/2 came to 4.472 h.

For the compound `Cc1ccc(C(=O)n2nc(C#N)c3cccnc32)cc1`, the pIC50 on Neutrophil elastase is 5.82. The same measure, in the same setting: as for `O=C(C1CC1)n1ccc2nccnc21`, the figure is 5.10. Regarding `COc1cccc(CNC(=O)c2cnc3cc(C)nn3c2C)c1`, the IC50 result on Neutrophil elastase was “Not Active”.

For the compound `Cc1cccc(C(=O)n2cc(C#N)c3ncccc32)c1`, the t1/2 in data set [1] worked out at 1.28 h. For the compound `N#Cc1nn(C(=O)C2CCCCC2)c2ncccc12`, on Neutrophil elastase, the pIC50 was 5.96. With `N#Cc1cn(C(=O)C2CC2)c2nccnc12`, the t1/2 in data set [1] is 1.677 h. Take `N#Cc1nn(C(=O)c2ccccc2)c2ncccc12`: on Neutrophil elastase, the negative logarithm of the IC50 (pIC50) was 6.80. Same read-out and setting: the figure for `Cc1cccc(C(=O)n2nc(C)c3cnccc32)c1` is 6.12. In the case of `O=C(C1CC1)n1nc(C(F)(F)F)c2cccnc21`, the pIC50 at Neutrophil elastase is 7.30. Besides, the t1/2 in data set [1] was determined as 14.7 h. Consider `COc1cccc(NC(=O)c2cnc3cc(C(C)(C)C)nn3c2C)c1`, for which the IC50 entry on Neutrophil elastase is “Not Active”. Regarding `Cc1cccc(C(=O)n2nc(C(F)(F)F)c3cnccc32)c1`, on Neutrophil elastase, the pIC50 was 7.48. For the same compound, the t1/2 in data set [1] stood at 1.777 h.
